Tests used:
WNV = WNV subgenomic replicon assay; assay type: cell-based, West Nile virus; settings: for inhibition against WNV relative to DENV: 10 μM, comparison of replicon assays
DENV = DENV subgenomic replicon assay; assay type: cell-based, Dengue virus; settings: for DENV Inhibition %: single concentration 10 μM, 3 days, BHK replicon cells; for activity against DENV relative to WNV: 10 μM, comparison of replicon assays
[1] = tested on: WNV replicon-containing cells; experiment: Cell viability assay; assay type: cell-based, baby hamster; settings: for cytotoxicity: 10 μM, replicon cells
[2] = tested on: DENV replicon-containing cells; experiment: Cell viability assay; assay type: cell-based, baby hamster; settings: single concentration 10 μM, 3 days, DENV replicon BHK cells
HIV-1 [3] = settings: read-out: EC50 against HIV-1; as reported previously ref 23; cited from earlier work
HIV-1 [4] = experiment: HIV-1 antiviral assay; assay type: cell-based; settings: data not shown
DNV3MTase = DNV3MTase (Dengue virus type 3, UniProt P27915); experiment: SAM binding inhibition; set-up: species or system DENV3; settings: 20 μM compound, 580 nM biotinylated DNV3MTase, 425 nM 3H-SAM
Sequence of DNV3MTase (P27915 2492-2753): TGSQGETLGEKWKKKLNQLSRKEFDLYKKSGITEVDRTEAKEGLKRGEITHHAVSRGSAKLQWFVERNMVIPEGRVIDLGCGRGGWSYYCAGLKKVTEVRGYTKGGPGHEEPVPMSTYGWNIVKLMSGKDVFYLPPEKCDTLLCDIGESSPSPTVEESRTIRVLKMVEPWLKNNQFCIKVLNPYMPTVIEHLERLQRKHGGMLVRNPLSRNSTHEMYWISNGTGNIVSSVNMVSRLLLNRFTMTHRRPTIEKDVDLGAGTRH
Procedure, shortened: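 DENV3 MTase from E. coli, refolded from urea on Ni-NTA and cleaved with 3C protease, then NHS-biotinylated (13:1 biotin:protein). Test compound, SAM or sinefungin preincubated 20 min at 23°C. Then 1.65 μCi ³H-SAM, 15 min. Centrifuged; SPA counts read.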

## 3′-azidothymidine [4, AZT, reference compound]
WNV; single concentration 10 μM, 3 days, BHK replicon cells
  WNV Inhibition %: 0%
DENV
  DENV Inhibition %: 0%
[1]; single concentration 10 μM, 3 days, WNV replicon BHK cells
  WNV Viability %: 83%
[2]
  DENV Viability %: 89%

## COc1ccc2cc(-c3cnnn3[C@H]3C[C@H](n4cc(C)c(=O)[nH]c4=O)O[C@@H]3CO)ccc2c1 [10a, 1-((2R,4S,5S)-5-(Hydroxymethyl)-4-(5-(6-methoxynaphthalen-2-yl)-1H-1,2,3-triazol-1-yl)tetrahydrofuran-2-yl)-5-methylpyrimidine-2,4(1H,3H)-dione]
DENV
  DENV Inhibition %: did not show any inhibition
HIV-1 [3]
  EC50: 67 nM

## COc1ccc2cc(-c3cnnn3[C@H]3C[C@H](n4cc(C)c(=O)[nH]c4=O)O[C@@H]3CO[Si](C)(C)C(C)(C)C)ccc2c1 [11a]
DENV
  DENV Inhibition %: inhibited both viruses almost completely
HIV-1 [4]
  anti-HIV-1 activity: no appreciable anti-HIV-1 activity

## Cc1cn([C@H]2C[C@H](N3C(=O)CSC3c3ccc4[nH]ccc4c3)[C@@H](CO[Si](C)(C)C(C)(C)C)O2)c(=O)[nH]c1=O (stereo partly drawn) [13b]
WNV
  inhibition against WNV relative to DENV: substantially higher inhibition against WNV than DENV

## Cc1cn([C@H]2C[C@H](N3C(=O)CSC3c3c4ccccc4cc4ccccc34)[C@@H](CO[Si](C)(C)C(C)(C)C)O2)c(=O)[nH]c1=O (stereo partly drawn) [13c]
WNV
  inhibition against WNV relative to DENV: substantially higher inhibition against WNV than DENV

## Cc1cn([C@H]2C[C@H](NC(=O)c3c[nH]c4ccccc34)[C@@H](CO[Si](C)(C)C(C)(C)C)O2)c(=O)[nH]c1=O [15f]
DENV
  activity against DENV relative to WNV: considerably more active against DENV than WNV

## Cc1cn([C@H]2C[C@H](NC(=O)c3ccc(N4CCOCC4)cc3)[C@@H](CO[Si](C)(C)C(C)(C)C)O2)c(=O)[nH]c1=O [15h]
DENV
  activity against DENV relative to WNV: considerably more active against DENV than WNV

## Cc1cn([C@H]2C[C@H](NC(=O)Nc3ccccc3)[C@@H](CO[Si](C)(C)C(C)(C)C)O2)c(=O)[nH]c1=O [19a]
DENV
  activity against DENV relative to WNV: considerably more active against DENV than WNV

## Cc1cn([C@H]2C[C@H](NC(=O)Nc3cccc4ccccc34)[C@@H](CO[Si](C)(C)C(C)(C)C)O2)c(=O)[nH]c1=O [19b]
DENV
  activity against DENV relative to WNV: considerably more active against DENV than WNV

## Cc1cn([C@H]2C[C@H](NC(=O)NC34CC5CC(CC(C5)C3)C4)[C@@H](CO[Si](C)(C)C(C)(C)C)O2)c(=O)[nH]c1=O [19c]
WNV
  inhibition against WNV relative to DENV: substantially higher inhibition against WNV than DENV

## Cc1ccc(S(=O)(=O)NC(=O)N[C@H]2C[C@H](n3cc(C)c(=O)[nH]c3=O)O[C@@H]2CO[Si](C)(C)C(C)(C)C)cc1 [21a, N-(((2S,3S,5R)-2-(((tert-Butyldimethylsilyl)oxy)methyl)-5-(5-meth-yl-2,4-dioxo-3,4-dihydropyrimidin-1(2H)-yl)tetrahydrofuran-3-yl)-carbamoyl)-4-methylbenzenesulfonamide]
DENV
  activity against DENV relative to WNV: considerably more active against DENV than WNV

## C[S+](CC[C@H](N)C(=O)[O-])C[C@H]1O[C@@H](n2cnc3c(N)ncnc32)[C@H](O)[C@@H]1O (stereo partly drawn) [SAM, S-adenosyl-L-methionine]
DNV3MTase
  Inhibition of the [3H]-SAM-MTase complex formation: same level of reduction

## Nc1ncnc2c1ncn2[C@@H]1O[C@H](C[C@@H](N)CC[C@H](N)C(=O)O)[C@@H](O)[C@H]1O [SIN, sinefungin]
DNV3MTase
  Inhibition of the [3H]-SAM-MTase complex formation: same level of reduction

## COc1ccc2cc(-c3cnnn3[C@H]3C[C@H](n4cc(C)c(=O)[nH]c4=O)O[C@@H]3CO[Si](C(C)C)(C(C)C)C(C)C)ccc2c1 [compound 22]
[1]
  cytotoxicity: significant cytotoxicity

## COc1ccc2cc(-c3cnnn3[C@H]3C[C@H](n4cc(C)c(=O)[nH]c4=O)O[C@@H]3CO[Si](c3ccccc3)(c3ccccc3)C(C)(C)C)ccc2c1 [compound 23]
[1]
  cytotoxicity: significant cytotoxicity

## COc1ccc2cc(-c3cnnn3[C@H]3C[C@H](n4cc(C)c(=O)[nH]c4=O)O[C@@H]3COC(C)=O)ccc2c1 [compound 24, ((2S,3S,5R)-3-(5-(6-Methoxynaphthalen-2-yl)-1H-1,2,3-triazol-1-yl)-5-(5-methyl-2,4-dioxo-3,4-dihydropyrimidin-1(2H)-yl)tetrahydrofuran-2-yl)methyl acetate]
DENV
  DENV Inhibition %: did not yield appreciable antiviral activity

## COC[C@H]1O[C@@H](n2cc(C)c(=O)n(C)c2=O)C[C@@H]1n1nncc1-c1ccc2cc(OC)ccc2c1 [compound 25, 1-((2R,4S,5S)-5-(Methoxymethyl)-4-(5-(6-methoxynaphthalen-2-yl)-1H-1,2,3-triazol-1-yl)tetrahydrofuran-2-yl)-3,5-dimethylpyrimidine-2,4(1H,3H)-dione]
DENV
  DENV Inhibition %: did not yield appreciable antiviral activity

## CCOCOC[C@H]1O[C@@H](n2cc(C)c(=O)[nH]c2=O)C[C@@H]1n1nncc1-c1ccc2cc(OC)ccc2c1 [compound 26, 1-((2R,4S,5S)-5-((Ethoxymethoxy)methyl)-4-(5-(6-methoxynaphthalen-2-yl)-1H-1,2,3-triazol-1-yl)tetrahydrofuran-2-yl)-5-methylpyrimidine-2,4(1H,3H)-dione]
DENV
  DENV Inhibition %: did not yield appreciable antiviral activity

## COc1ccc2cc(-c3cnnn3[C@H]3C[C@H](n4cc(C)c(=O)[nH]c4=O)O[C@@H]3COC3CCCCO3)ccc2c1 (stereo partly drawn) [compound 27, 1-((2R,4S,5S)-4-(5-(6-Methoxynaphthalen-2-yl)-1H-1,2,3-triazol-1-yl)-5-(((tetrahydro-2H-pyran-2-yl)oxy)methyl)-tetrahydrofuran-2-yl)-5-methylpyrimidine-2,4(1H,3H)-dione]
DENV
  DENV Inhibition %: did not yield appreciable antiviral activity

Source: paper PMC4465584 (Journal of medicinal chemistry, 2015)
